According to paper PMC8968902 (Haematologica, 2021):

Legend:
[1] = reported half-lives; cited from earlier work
[2] = system: TNFa; details: BTKi-naïve patients; cited from earlier work
[3] = system: CCL3; details: BTKi-naïve patients; cited from earlier work
[4] = system: CCL4; details: BTKi-naïve patients; cited from earlier work
[5] = Phase Ib dose-escalation study: safety and tolerability in patients; type: in vivo, human
[6] = Pharmacokinetics in patients; type: in vivo, human; details: 38 patients, 20.5-410 mg BID
Outline: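 Phase Ib, patients with relapsed/refractory CLL or other B-cell malignancies; test compound given orally as capsules twice daily at seven escalating dose levels, 20.5 mg/dose up to 410 mg BID. Pharmacokinetic data from 38 patients across the ~12 hour dosing interval; trough concentrations taken on cycle 1 day 8.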

[7] = system: CCL4; assay: Serum cytokine levels by ELISA in CLL patients; type: in vivo, human; details: after one cycle, 246, 328 and 410 mg dose levels
[8] = system: CCL3; assay: Serum cytokine levels by ELISA in CLL patients; type: in vivo, human; details: after one cycle, 246, 328 and 410 mg dose levels
[9] = Protein binding; type: in vitro ADME
[10] = system: relapsed/refractory CLL or other B-cell malignancies; assay: Phase Ib dose-escalation study: clinical activity; type: in vivo, human
[11] = target: BTK WT (Homo sapiens, UniProt Q06187); assay: In vitro cellular assay, BTK residence time, BTK WT; type: cell-based; details: read-out: BTK residence time
[12] = system: TNFa; assay: Serum cytokine levels by ELISA in CLL patients; type: in vivo, human; details: after one cycle, 246, 328 and 410 mg dose levels

BTK WT, sequence (Q06187 whole entry): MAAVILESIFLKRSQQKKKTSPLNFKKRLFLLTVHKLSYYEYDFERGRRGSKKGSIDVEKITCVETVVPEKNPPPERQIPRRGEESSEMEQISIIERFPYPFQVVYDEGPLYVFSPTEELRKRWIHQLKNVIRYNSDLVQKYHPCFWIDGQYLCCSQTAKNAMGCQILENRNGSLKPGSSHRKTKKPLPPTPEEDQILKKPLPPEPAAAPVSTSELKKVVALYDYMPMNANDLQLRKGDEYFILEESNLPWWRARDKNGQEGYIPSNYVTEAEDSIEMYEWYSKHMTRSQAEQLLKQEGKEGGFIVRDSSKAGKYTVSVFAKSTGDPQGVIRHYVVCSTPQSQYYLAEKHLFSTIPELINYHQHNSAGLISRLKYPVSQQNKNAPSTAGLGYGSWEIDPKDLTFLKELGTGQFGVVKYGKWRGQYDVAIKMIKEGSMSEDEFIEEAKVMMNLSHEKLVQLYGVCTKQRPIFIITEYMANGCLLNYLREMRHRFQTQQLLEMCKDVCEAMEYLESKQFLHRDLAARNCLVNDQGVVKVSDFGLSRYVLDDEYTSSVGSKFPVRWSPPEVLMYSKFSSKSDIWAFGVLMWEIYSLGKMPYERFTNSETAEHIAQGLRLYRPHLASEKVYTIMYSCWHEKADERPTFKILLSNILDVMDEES

In the case of O=C(c1ccc(Oc2ccccc2)cc1Cl)c1c[nH]c2ncnc(N[C@@H]3CC[C@@H](CO)OC3)c12 [ARQ 531], the Half-life [1] is listed as roughly 55 h.
For C=CC(=O)N1CCC[C@@H](n2nc(-c3ccc(Oc4ccccc4)cc3)c3c(N)ncnc32)C1 [Ibrutinib, ibrutinib], the “Median decrease in TNFa” value [2] is given as no less than 80%, the “Median decrease in CCL3” value [3] is given as no less than 80% and the “Median decrease in CCL4” value [4] is given as no less than 80%.
For COc1ccc(F)cc1C(=O)NCc1ccc(-c2nn([C@@H](C)C(F)(F)F)c(N)c2C(N)=O)cc1 [Pirtobrutinib, pirtobrutinib], the Half-life [1] is listed as “approximately 20 hours”.
With NC(=O)[C@H]1CCN(c2ncnc(N)c2F)C[C@@H]1N1CCC[C@@H](Nc2cc(Cl)cc(C(F)(F)F)c2)C1=O [Vecabrutinib, vecabrutinib] the “Grade ≥3 AE at the two highest dose levels” value ([5]; 328 and 410 mg BID) was “no grade ≥3 AE observed”, the “AE considered treatment-related by the investigator: anemia” value ([5]; all patients) was 10% and the “AE considered treatment-related by the investigator: fatigue” value ([5]; all patients) was 10%. For the same molecule, the “Grade ≥3 AE: anemia” value ([5]; all patients) was 23%, the “Grade ≥3 AE: thrombocytopenia” value ([5]; all patients) was 10% and the “Patients with one or more serious AE (SAE)” value ([5]; all patients) was “seven”. The “Treatment-emergent AE: anemia” value ([5]; all patients) was 31%, the “Treatment-emergent AE: dyspnea” value ([5]; all patients) was 21% and the “Treatment-emergent AE: fatigue” value ([5]; all patients) was 21%. For the same molecule, the “Treatment-emergent AE: headache” value ([5]; all patients) was 21%, the “Treatment-emergent AE: nausea” value ([5]; all patients) was 21% and the Maximum-tolerated dose ([5]; doses 20.5-410 mg BID) was “not reached”. The “Cardiac events or clinically significant electrocardiogram findings” value ([5]; human, in vivo) was “no cardiac events or clinically significant electrocardiogram findings”, the Dose-dependent toxicity ([5]; human, in vivo) was “No obvious pattern of dose-dependent toxicity” and the “SAE related to study treatment per the investigator” value ([5]; human, in vivo) was “No SAE were considered related to study treatment”. The “SAE: hematuria” value ([5]; human, in vivo) was 1 patient, the “SAE: intestinal perforation” value ([5]; human, in vivo) was 1 patient and the “SAE: lymphocytosis” value ([5]; human, in vivo) was 1 patient. For the same molecule, the “Dose up to which well-tolerated” value ([5]; oral capsules, highest dose studied) was 410 mg BID, the “Dose proportionality of exposure and median steady-state Ctrough” value [6] was “approximately dose-proportional” and the “Mean reduction in serum CCL4” value [7] was 33-59%. The “Mean reduction in serum CCL3” value [8] was 34-62%, the Protein bound [9] was 98.7% and the “Best response of stable disease (SD), patients” value ([10]; 11 CLL, 1 MCL, 1 marginal zone lymphoma) was 13 patients. The “Patients with PR or SD who received vecabrutinib for ≥6 months” value ([10]; of 14 patients with PR or SD) was “Eight”, the “Median time on study treatment” value ([10]; patients with PR or SD) was 28.5 weeks and the residence time [11] was 15 min. The “Mean reduction in serum TNFa” value [12] was 24-57%.
